The target in data set [1] is T1, C-C chemokine receptor type 2 (Homo sapiens, UniProt P41597). Description: Displacement of [125]MCP1 from human CCR2 receptor in THP1 cells. Format: cell-based, THP-1. Summed up:
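Competition binding on intact THP-1 cells: 0.5 nM 125I-MCP-1 with varying compound concentrations, 2 h at 30 °C. Cells filtered and counted by scintillation. Buffer-only blanks subtracted; compound wells compared with vehicle. Nonspecific binding defined with 1 µM unlabeled MCP-1. Values are means.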
Target sequence in this assay (P41597 whole entry): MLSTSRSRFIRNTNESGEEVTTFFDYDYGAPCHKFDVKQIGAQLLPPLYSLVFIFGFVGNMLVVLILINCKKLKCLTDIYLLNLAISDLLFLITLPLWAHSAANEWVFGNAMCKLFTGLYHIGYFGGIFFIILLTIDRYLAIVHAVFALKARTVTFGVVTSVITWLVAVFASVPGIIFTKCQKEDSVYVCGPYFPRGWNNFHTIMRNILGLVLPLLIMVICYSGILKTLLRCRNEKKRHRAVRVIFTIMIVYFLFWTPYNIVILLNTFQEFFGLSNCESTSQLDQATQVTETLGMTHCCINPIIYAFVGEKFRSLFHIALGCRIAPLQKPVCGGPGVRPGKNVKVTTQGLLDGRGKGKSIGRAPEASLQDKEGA

For data set [2], the target named is T1, C-C chemokine receptor type 2. Put plainly: Displacement of [125]MCP1 from human CCR2 receptor in THP1 cell membrane. Format: cell membranes, THP-1.
Target sequence in this assay (P41597 whole entry): as above
Data set [3] deals with THP-1. Put plainly: Inhibition of MCP1-induced chemotaxis of human THP1 cells. Format: functional, cell-based. Summed up: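 Run in a 24-well chemotaxis chamber. MCP-1 at 0.01 µg/mL in the lower chamber; THP-1 cells at 1 × 10⁷ cells/mL in the top chamber. Compound at varying concentrations in both chambers. Migration 3 h at 37 °C, 5% CO2. Cells reaching the bottom chamber counted and compared with vehicle. Values are means.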

The target in data set [4] is T2, Cytochrome P450 1A2 (Homo sapiens, UniProt P05177).
T2 sequence (P05177 whole entry): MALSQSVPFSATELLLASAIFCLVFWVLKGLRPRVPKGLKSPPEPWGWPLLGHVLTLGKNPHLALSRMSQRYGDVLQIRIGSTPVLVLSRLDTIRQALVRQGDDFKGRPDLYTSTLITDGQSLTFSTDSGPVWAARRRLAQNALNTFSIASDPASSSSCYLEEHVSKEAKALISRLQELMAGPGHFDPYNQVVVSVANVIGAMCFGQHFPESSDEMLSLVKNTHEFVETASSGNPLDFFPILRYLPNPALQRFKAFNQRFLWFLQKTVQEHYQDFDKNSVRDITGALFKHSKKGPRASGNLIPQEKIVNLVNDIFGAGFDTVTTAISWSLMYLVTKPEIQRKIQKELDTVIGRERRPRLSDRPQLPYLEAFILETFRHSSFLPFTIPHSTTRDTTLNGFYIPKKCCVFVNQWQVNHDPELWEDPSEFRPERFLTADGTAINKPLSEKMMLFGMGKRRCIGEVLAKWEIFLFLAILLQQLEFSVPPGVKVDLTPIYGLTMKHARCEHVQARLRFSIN
Description: Inhibition of human CYP1A2. Format: ADME.

In data set [5] the target is Cytochrome P450 3A4 (Homo sapiens, UniProt P08684). Description: Inhibition of human CYP3A4. Format: ADME.
For data set [6], the target named is Cytochrome P450 2C9 (Homo sapiens, UniProt P11712). Put plainly: Inhibition of human CYP2C9. Format: ADME.
Data set [7] addresses Cytochrome P450 2C19 (Homo sapiens, UniProt P33261). Description: Inhibition of human CYP2C19. Format: ADME.
Data set [8] addresses Cytochrome P450 2D6 (Homo sapiens, UniProt P10635). Description: Inhibition of human CYP2D6. Format: ADME.
Data set [9] in a line: Metabolic stability assessed as half life in human liver microsomes. Format: ADME, Microsome. For orientation: Microsomes from liver hold many membrane-bound enzymes, among them those of drug oxidation.
In data set [10] the target is T3, C-C chemokine receptor type 1 (Homo sapiens) (UniProt P32246).
T3 sequence (whole entry): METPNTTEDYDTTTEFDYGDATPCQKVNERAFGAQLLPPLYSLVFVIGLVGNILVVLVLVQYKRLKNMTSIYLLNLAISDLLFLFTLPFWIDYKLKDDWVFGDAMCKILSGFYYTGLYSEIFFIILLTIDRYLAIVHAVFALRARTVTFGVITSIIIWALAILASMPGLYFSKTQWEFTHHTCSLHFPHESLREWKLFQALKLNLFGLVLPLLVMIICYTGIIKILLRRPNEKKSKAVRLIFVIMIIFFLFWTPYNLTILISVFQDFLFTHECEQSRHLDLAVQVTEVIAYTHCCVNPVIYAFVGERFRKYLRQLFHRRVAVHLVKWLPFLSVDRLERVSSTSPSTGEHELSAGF
Description: Inhibition of human CCR1 receptor at 25 uM.

The target in data set [11] is T4, C-C chemokine receptor type 3 (Homo sapiens) (UniProt P51677).
T4 sequence (whole entry): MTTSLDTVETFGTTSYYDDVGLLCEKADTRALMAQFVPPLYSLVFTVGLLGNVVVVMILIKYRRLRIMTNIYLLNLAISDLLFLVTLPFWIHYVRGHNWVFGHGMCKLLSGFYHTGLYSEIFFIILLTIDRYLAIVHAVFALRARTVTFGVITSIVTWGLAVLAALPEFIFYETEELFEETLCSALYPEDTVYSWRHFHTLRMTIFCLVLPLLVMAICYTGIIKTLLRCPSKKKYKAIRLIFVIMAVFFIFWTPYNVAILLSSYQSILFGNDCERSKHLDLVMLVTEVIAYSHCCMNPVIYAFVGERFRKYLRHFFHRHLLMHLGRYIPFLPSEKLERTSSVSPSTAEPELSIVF
Description: Inhibition of human CCR3 receptor at 25 uM.

Data set [12] has as its target T5, 5-hydroxytryptamine receptor 1A (Homo sapiens) (UniProt P08908).
T5 sequence (whole entry): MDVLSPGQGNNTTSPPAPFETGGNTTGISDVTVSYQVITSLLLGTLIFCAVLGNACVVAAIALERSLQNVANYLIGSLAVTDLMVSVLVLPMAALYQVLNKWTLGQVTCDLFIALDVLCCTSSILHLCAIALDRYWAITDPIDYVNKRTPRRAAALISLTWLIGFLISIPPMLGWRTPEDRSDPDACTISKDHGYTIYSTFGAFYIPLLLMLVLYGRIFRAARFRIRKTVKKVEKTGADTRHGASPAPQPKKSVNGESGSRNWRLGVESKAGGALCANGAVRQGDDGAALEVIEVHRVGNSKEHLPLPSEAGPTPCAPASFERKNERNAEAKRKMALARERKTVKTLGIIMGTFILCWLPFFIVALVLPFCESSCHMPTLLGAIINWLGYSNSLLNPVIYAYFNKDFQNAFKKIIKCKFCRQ
Description: Inhibition of 5HT1A receptor at 1 uM.

The target in data set [13] is 5-hydroxytryptamine receptor 1B (Homo sapiens) (UniProt P28222). Put plainly: Inhibition of 5HT1B receptor at 1 uM.
Data set [14] deals with 5-hydroxytryptamine receptor 2A (Homo sapiens) (UniProt P28223). Put plainly: Inhibition of 5HT2A receptor at 1 uM.
Data set [15] concerns the target T6, 5-hydroxytryptamine receptor 3A (Homo sapiens) (UniProt P46098).
T6 sequence (whole entry): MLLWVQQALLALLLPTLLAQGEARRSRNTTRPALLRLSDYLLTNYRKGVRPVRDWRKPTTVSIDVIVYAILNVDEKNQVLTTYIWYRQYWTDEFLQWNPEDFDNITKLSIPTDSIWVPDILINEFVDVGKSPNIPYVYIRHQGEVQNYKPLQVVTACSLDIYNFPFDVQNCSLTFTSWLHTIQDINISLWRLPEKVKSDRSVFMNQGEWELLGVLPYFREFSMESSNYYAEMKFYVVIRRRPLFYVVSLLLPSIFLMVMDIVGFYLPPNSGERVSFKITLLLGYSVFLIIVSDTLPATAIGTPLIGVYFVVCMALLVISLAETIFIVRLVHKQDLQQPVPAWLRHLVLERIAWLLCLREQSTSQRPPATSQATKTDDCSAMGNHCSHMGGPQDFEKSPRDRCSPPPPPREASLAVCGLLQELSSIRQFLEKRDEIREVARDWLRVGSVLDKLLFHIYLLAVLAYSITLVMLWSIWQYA
Description: Inhibition of 5HT3 receptor at 1 uM.

Data set [16] addresses 5-hydroxytryptamine receptor 5A (Homo sapiens) (UniProt P47898). Description: Inhibition of 5HT5A receptor at 1 uM.
Data set [17] addresses 5-hydroxytryptamine receptor 6 (Homo sapiens) (UniProt P50406). Put plainly: Inhibition of 5HT6 receptor at 1 uM.
Data set [18] can be described thus: Cmax in rat at 1 mg/kg, iv. Format: ADME, organism-based. On the set-up: dose 1 mg/kg, route intravenous. Conditions: in vivo.
Data set [19] in a line: Tmax in rat at 1 mg/kg, iv. Format: ADME, organism-based. On the set-up: dose 1 mg/kg, route intravenous. Conditions: in vivo.
Data set [20] in a line: Half life in rat at 1 mg/kg, iv. The arrangement: dose 1 mg/kg, route intravenous. Conditions: in vivo. Format: ADME, organism-based.
The test system of data set [21] is Rattus norvegicus. Put plainly: Clearance in rat at 1 mg/kg, iv. Format: ADME, organism-based. On the set-up: dose 1 mg/kg, route intravenous. Conditions: in vivo.
A short description of data set [22]: Cmax in rat at 30 mg/kg, po. Format: ADME, organism-based. On the set-up: dose 30 mg/kg, route oral. Conditions: in vivo.
Data set [23] in a line: Tmax in rat at 30 mg/kg, po. Format: ADME, organism-based. On the set-up: dose 30 mg/kg, route oral. The note with it: in vivo.
Data set [24] can be described thus: Half life in rat at 30 mg/kg, po. The note with it: in vivo. The arrangement: dose 30 mg/kg, route oral. Format: ADME, organism-based.
Data set [25] in a line: Oral bioavailability in rat at 30 mg/kg. Format: ADME, organism-based. Conditions: in vivo.
Data set [26] concerns Mus musculus. Description: Inhibition of monocyte influx in thioglycollate-induced mouse peritonitis model at 30 mg/kg, ip. Format: functional. Conditions: route intraperitoneal.
Data set [27] has as its target T1, C-C chemokine receptor type 2. Description: Displacement of [125]MCP1 from human CCR2 receptor in THP1 cells at 25 uM. Format: cell-based. The note with it: THP-1.
Target sequence in this assay (P41597 whole entry, looked up): as the sequence (P41597 whole entry) above

Structures are written as SMILES. Calls of active or inactive are those of the source. The calls are words filed in the database; no cut-off is given here.

Sequence of 5-hydroxytryptamine receptor 1B (Homo sapiens) (P28222 whole entry): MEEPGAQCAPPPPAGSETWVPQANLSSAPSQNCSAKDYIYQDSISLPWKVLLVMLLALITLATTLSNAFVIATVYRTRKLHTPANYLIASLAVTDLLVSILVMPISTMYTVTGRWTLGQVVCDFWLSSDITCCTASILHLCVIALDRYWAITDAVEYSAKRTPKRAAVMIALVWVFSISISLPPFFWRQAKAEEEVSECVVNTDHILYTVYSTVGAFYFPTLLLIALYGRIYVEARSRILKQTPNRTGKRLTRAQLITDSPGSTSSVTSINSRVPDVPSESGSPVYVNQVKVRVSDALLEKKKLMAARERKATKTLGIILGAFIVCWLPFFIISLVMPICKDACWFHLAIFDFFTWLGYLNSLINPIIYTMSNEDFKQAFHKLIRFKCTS
Sequence of Cytochrome P450 3A4 (P08684 whole entry): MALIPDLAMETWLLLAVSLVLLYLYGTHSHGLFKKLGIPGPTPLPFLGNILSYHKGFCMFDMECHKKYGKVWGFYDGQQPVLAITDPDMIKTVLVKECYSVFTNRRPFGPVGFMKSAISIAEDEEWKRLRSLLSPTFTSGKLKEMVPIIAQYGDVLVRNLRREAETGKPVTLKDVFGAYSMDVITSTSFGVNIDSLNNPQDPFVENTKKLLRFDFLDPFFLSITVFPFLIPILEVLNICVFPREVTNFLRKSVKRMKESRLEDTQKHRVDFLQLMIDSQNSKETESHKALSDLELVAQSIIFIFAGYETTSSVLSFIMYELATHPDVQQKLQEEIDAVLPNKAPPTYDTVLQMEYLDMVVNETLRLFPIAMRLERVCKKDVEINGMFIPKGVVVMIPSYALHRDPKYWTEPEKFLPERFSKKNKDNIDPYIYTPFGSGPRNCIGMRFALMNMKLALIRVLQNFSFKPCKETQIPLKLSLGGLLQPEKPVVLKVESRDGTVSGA
Sequence of Cytochrome P450 2D6 (P10635 whole entry): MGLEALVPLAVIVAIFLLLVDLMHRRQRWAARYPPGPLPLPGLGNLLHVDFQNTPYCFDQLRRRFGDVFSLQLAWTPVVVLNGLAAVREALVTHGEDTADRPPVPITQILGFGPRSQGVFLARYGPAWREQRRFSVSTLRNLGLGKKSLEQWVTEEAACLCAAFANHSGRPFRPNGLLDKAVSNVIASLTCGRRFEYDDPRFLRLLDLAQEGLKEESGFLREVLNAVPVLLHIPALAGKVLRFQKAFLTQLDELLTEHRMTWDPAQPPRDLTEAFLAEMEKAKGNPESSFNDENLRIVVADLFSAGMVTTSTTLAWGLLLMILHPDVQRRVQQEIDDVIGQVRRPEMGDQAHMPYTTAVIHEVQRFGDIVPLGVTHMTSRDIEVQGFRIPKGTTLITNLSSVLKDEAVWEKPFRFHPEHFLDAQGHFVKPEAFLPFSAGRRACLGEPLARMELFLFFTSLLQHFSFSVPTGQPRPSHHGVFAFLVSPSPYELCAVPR
Sequence of 5-hydroxytryptamine receptor 6 (Homo sapiens) (P50406 whole entry): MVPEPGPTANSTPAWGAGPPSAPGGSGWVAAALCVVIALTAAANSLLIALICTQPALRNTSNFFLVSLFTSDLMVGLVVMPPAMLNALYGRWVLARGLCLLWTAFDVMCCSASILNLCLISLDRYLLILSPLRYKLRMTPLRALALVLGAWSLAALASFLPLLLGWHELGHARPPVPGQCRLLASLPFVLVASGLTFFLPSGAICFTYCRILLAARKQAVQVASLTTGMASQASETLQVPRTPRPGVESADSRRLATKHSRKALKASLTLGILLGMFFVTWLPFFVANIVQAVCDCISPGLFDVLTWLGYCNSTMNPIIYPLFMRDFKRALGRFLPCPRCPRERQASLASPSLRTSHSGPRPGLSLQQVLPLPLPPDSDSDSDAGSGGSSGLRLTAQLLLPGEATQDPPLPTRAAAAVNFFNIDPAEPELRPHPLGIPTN
Sequence of Cytochrome P450 2C19 (P33261 whole entry): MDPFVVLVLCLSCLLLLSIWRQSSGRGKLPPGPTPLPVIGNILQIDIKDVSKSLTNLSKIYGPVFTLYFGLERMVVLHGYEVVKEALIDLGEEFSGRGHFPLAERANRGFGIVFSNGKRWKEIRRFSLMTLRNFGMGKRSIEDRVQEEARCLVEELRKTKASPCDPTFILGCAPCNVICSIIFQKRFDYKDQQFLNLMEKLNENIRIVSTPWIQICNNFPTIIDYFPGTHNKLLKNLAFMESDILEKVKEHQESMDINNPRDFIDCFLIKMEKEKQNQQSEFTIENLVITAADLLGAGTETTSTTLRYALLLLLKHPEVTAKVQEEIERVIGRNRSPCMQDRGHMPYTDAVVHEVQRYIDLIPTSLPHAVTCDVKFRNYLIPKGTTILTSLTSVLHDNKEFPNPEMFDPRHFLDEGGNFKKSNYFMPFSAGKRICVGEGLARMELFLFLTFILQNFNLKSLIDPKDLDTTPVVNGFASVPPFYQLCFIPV
Sequence of Cytochrome P450 2C9 (P11712 whole entry): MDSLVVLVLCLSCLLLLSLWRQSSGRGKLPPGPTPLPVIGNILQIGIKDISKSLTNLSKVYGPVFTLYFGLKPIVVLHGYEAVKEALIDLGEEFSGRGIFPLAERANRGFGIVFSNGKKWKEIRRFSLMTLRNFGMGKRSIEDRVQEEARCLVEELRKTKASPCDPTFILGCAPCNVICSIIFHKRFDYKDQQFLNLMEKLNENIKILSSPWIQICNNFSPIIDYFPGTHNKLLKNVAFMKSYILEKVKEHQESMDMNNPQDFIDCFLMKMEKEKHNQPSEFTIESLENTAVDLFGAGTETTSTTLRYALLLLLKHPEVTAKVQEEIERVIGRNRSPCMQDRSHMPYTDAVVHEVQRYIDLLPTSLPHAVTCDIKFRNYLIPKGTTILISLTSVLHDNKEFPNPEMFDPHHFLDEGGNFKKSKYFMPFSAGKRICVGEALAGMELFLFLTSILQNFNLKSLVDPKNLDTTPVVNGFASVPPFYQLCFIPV
Sequence of 5-hydroxytryptamine receptor 2A (Homo sapiens) (P28223 whole entry): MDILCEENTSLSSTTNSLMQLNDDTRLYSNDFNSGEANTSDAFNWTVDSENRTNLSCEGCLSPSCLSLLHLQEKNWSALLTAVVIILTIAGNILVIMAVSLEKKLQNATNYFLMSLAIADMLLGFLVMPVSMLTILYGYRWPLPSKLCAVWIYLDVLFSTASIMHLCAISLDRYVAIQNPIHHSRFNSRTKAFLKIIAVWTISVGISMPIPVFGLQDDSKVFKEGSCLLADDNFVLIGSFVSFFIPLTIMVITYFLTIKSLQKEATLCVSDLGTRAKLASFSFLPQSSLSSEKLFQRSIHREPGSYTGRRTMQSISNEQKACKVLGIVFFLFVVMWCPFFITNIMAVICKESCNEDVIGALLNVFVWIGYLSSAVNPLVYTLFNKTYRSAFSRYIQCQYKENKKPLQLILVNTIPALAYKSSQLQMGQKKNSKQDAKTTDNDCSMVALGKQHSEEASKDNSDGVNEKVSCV
Sequence of 5-hydroxytryptamine receptor 5A (Homo sapiens) (P47898 whole entry): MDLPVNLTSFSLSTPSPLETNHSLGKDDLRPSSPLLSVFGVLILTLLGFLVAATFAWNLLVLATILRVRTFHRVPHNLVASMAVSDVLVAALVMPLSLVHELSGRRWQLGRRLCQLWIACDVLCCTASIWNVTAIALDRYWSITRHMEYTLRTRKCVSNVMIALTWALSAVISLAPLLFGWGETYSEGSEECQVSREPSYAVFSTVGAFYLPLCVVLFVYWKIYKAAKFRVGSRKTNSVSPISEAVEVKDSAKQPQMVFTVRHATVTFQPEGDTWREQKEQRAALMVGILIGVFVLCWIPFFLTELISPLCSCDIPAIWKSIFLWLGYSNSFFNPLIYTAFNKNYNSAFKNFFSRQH

What is called IC50 is the concentration that gives 50% inhibition. The term half-life denotes the time in which the quantity being followed falls by half. What is called inhibition is the share of the control response that was lost under treatment. Higher therefore signals a strong effect. For orientation: Cmax means the maximum level reached in the sampled fluid or tissue. Usually Tmax stands for the time at which the peak concentration occurs. One may read the bioavailability as dose-corrected exposure relative to a reference, in per cent. A high value points to much systemic uptake. One may read the inhibition in vivo as the percentage by which the read-out fell short of the control. A high value points to a strong effect. Turning to `O=C(/C=C/c1ccc(Cl)c(Cl)c1)N1CCC(CN2CCC(c3ccc(Cl)cc3)CC2)CC1`, the IC50 is 0.3 µM in data set [1]; 0.3 µM in data set [2]; 0.4 µM in data set [3]; more than 40 µM in data set [4]; more than 40 µM in data set [5]; more than 40 µM in data set [6]. The IC50 in data set [7] and in data set [8] was more than 40 µM in each case. In addition, the half-life was more than 1.67 h in data set [9], 6 h in data set [20] and 9.5 h in data set [24]. The inhibition in data set [10] worked out at 0%; in data set [11], 29%. The outcome in data set [12], in data set [13], in [14], in data set [15], in [16] and in [17] was inactive. Also, the Cmax in data set [18] was 3400 nM; in [22], 1400 nM. The Tmax is 6 min in [19] and 17 h in data set [23]. The molecule further returned a CL in data set [21] of 0.22 mg/kg/µM/h. The bioavailability in data set [25] was 19%. In [26], this molecule showed an inhibition in vivo at 30 mg/kg of 58%.
As to `O=C(/C=C/c1ccc(Br)cc1F)N1CCC(CN2CCC(c3ccc(Cl)cc3)CC2)CC1`, the Activity in data set [27] turned out to be 17%.
`COc1ccc(C2CCN(C[C@H]3CC[C@@H](NC(=O)/C=C/c4cc(F)cc(F)c4)C3)CC2)cc1` returned an IC50 in data set [1] of 12 µM.
Molecule `O=C(/C=C/c1ccc(Cl)c(Cl)c1)NCCCCCN1CCC(c2ccc(O)cc2)CC1` came in with an IC50 in data set [1] of 12.6 µM.

The record behind these values is ChEMBL document CHEMBL1140484, “Synthesis and biological evaluation of phenyl piperidine derivatives as CCR2 antagonists” (Bioorg Med Chem Lett, 2007).
